Measurements reported in ChEMBL document CHEMBL1155265, “Design, synthesis and in vitro antibacterial/antifungal evaluation of novel 1-ethyl-6-fluoro-1,4-dihydro-4-oxo-7(1-piperazinyl)quinoline-3-carboxylic acid derivatives” (2009).

How the values were obtained:
Type in all cases: functional
Xanthomonas oryzae = experiment: Antibacterial activity against Xanthomonas oryzae at 50 mg/L after 24 hrs by agar well diffusion method; details: read-out: DIZ
Xanthomonas axonopodis = experiment: Antibacterial activity against Xanthomonas axonopodis at 50 mg/L after 24 hrs by agar well diffusion method; details: read-out: DIZ
Procedure, shortened: (§1)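 Bacteria plated as 0.8 mL of 24-h-old inoculum mixed into 60 mL sterile molten agar cooled to 45 °C, poured into three dishes. Wells bored with centres at least 24 mm apart. Test sample at 50 mg/L in DMSO added to wells. DMSO served as negative control and agricultural streptomycin sulfate as positive control. Read-out was inhibition zone diameter (mm).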

Erwinia = experiment: Antibacterial activity against Erwinia aroideae at 50 mg/L after 24 hrs by agar well diffusion method; details: read-out: DIZ; procedure, shortened: as §1
Bacillus subtilis = experiment: Antibacterial activity against Bacillus subtilis at 50 mg/L after 24 hrs by agar well diffusion method; details: read-out: DIZ; procedure, shortened: as §1
Ralstonia solanacearum = experiment: Antibacterial activity against Ralstonia solanacearum at 50 mg/L after 24 hrs by agar well diffusion method; details: read-out: DIZ
Rhizoctonia solani = experiment: Antifungal activity against Rhizoctonia solani at 200 mg/L by plate growth rate method; details: read-out: GI
Procedure, shortened: (§2)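 Compound dissolved in DMSO and mixed into molten PDA at 45 °C at 200 mg/L, then plates allowed to set. A 5 mm mycelial agar disc was placed at the centre. Plates were incubated at 28 °C in the dark until the untreated control covered the plate. Colony diameters were measured and growth inhibition calculated by Abbott's formula. Each compound was tested three times.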

Fusarium graminearum = experiment: Antifungal activity against Gibberella zeae at 200 mg/L by plate growth rate method; details: read-out: GI
Procedure, shortened: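 Plate growth rate method: compound dissolved in DMSO, mixed into sterile PDA at 45 °C to 200 mg/L, plates poured. A 5 mm mycelium agar disc placed centrally; incubated at 28 °C in the dark until the untreated control covered the plate. Colony diameters measured; growth inhibition computed by Abbott's formula. Each compound tested three times.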

Cytospora mali = experiment: Antifungal activity against Valsa mali at 200 mg/L by plate growth rate method; details: read-out: GI; procedure, shortened: as §2

Row | SMILES | zone of inhibition at 50 µg/mL (Xanthomonas oryzae) [mm] | zone of inhibition at 50 µg/mL (Xanthomonas axonopodis) [mm] | zone of inhibition at 50 µg/mL (Erwinia) [mm] | zone of inhibition at 50 µg/mL (Bacillus subtilis) [mm] | zone of inhibition at 50 µg/mL (Ralstonia solanacearum) [mm] | inhibition of growth at 200 µg/mL (Rhizoctonia solani) [%] | inhibition of growth at 200 µg/mL (Fusarium graminearum) [%] | inhibition of growth at 200 µg/mL (Cytospora mali) [%]
1 | CCn1cc(C(=O)O)c(=O)c2cc(F)c(N3CCN(C(=O)COc4ccc(Br)cc4)CC3)cc21 | 8.02 | 10.7 | 8.94 | 12.7 | 7.47 | 49 | 6 | 9
2 | CCn1cc(C(=O)O)c(=O)c2cc(F)c(N3CCN(C(=O)COc4ccc(Cl)cc4Cl)CC3)cc21 | 10 | 8.16 | 8.52 | 9.91 | 0.5 | 72 | 5 | 17
3 | CCn1cc(C(=O)O)c(=O)c2cc(F)c(N3CCN(C(=O)COc4ccccc4OC)CC3)cc21 | 11.9 | 11 | 12.9 | 17.7 | 4.97 | 0 | 14 | 7
4 | CCn1cc(C(=O)O)c(=O)c2cc(F)c(N3CCN(C(=O)c4cc(C)oc4C)CC3)cc21 | 18.1 | 11.7 | 11.7 | 15.7 | 8.39 | 16 | 25 | 29
5 | CCn1cc(C(=O)O)c(=O)c2cc(F)c(N3CCN(C(=O)c4ccc(Cl)cc4)CC3)cc21 | 17.7 | 12.9 | 16.6 | 18.5 | 1.47 | 21 | 27 | 16
6 | CCn1cc(C(=O)O)c(=O)c2cc(F)c(N3CCN(C(=O)/C=C/c4ccc(C)o4)CC3)cc21 | 18.1 | 10.2 | 11.2 | 17 | 6.97 | 83 | 25 | 25
7 | CCn1cc(C(=O)O)c(=O)c2cc(F)c(N3CCN(C(=O)c4c(C)oc(C)c4C)CC3)cc21 | 12.7 | 11.1 | 12.4 | 13.9 | 5.31 | 65 | 24 | 40
8 | CCn1cc(C(=O)O)c(=O)c2cc(F)c(N3CCN(C(=O)c4ccc(Br)o4)CC3)cc21 | 13 | 12.1 | 13.7 | 18.9 | 6.72 | 47 | 26 | 27
9 | CCn1cc(C(=O)O)c(=O)c2cc(F)c(N3CCN(C(=O)/C=C/c4ccc(Cl)cc4Cl)CC3)cc21 | 4.44 | 5.91 | 2.92 | 2.08 | 0 | 0 | 2 | 6
10 | CCn1cc(C(=O)O)c(=O)c2cc(F)c(N3CCN(C(=O)c4oc5ccccc5c4C)CC3)cc21 | 5.44 | 5.24 | 5.94 | 6.99 | 3.56 | 65 | 45 | 33
11 | CCn1cc(C(=O)O)c(=O)c2cc(F)c(N3CCN(C(=O)c4ccccc4Br)CC3)cc21 | 16.5 | 14.6 | 16.2 | 20.1 | 8.14 | 15 | 34 | 44
12 | COC(=O)Nc1nc2ccccc2[nH]1 [CARBENDAZIM] |  |  |  |  |  | 100 | 100 | 95
13 | CCn1cc(C(=O)O)c(=O)c2cc(F)c(N3CCN(C(=O)c4ccc(C)cc4)CC3)cc21 | 19.7 | 13 | 14.6 | 17.1 | 3.22 | 36 | 28 | 37
14 | CCn1cc(C(=O)O)c(=O)c2cc(F)c(N3CCN(C(=O)c4ccco4)CC3)cc21 | 22.9 | 15.5 | 13.8 | 22.5 | 9.81 | 14 | 7 | 8
15 | CCn1cc(C(=O)O)c(=O)c2cc(F)c(N3CCN(C(=O)COc4ccc(OC)cc4)CC3)cc21 | 14.5 | 12.5 | 15.2 | 17.6 | 6.31 | 60 | 17 | 10
16 | CCn1cc(C(=O)O)c(=O)c2cc(F)c(N3CCN(C(=O)COc4ccc(F)cc4)CC3)cc21 | 11 | 11.1 | 13.3 | 13.9 | 3.31 | 52 | 15 | 12
17 | CCn1cc(C(=O)O)c(=O)c2cc(F)c(N3CCN(C(=O)/C=C/c4ccccc4)CC3)cc21 | 11.7 | 12.1 | 10.8 | 15.2 | 4.64 | 29 | 5 | 9
18 | CCn1cc(C(=O)O)c(=O)c2cc(F)c(N3CCN(C(=O)c4cc5ccccc5o4)CC3)cc21 | 8.35 | 8.66 | 11 | 11.2 | 8.56 | 17 | 7 | 9
19 | CCn1cc(C(=O)O)c(=O)c2cc(F)c(N3CCNCC3)cc21 [NORFLOXACIN] | 22.2 | 17.7 | 21.5 | 30.5 | 19.3 | 0 | 18 | 27
20 | CCn1cc(C(=O)O)c(=O)c2cc(F)c(N3CCN(C(=O)/C=C/c4ccco4)CC3)cc21 | 15.3 | 12.9 | 14.9 | 19.4 | 5.72 | 20 | 8 | 7
21 | CCn1cc(C(=O)O)c(=O)c2cc(F)c(N3CCN(C(=O)COc4ccccc4C)CC3)cc21 | 14.2 | 10.7 | 13.4 | 15.3 | 6.22 | 34 | 20 | 19
22 | CCn1cc(C(=O)O)c(=O)c2cc(F)c(N3CCN(C(=O)c4ccccc4)CC3)cc21 | 22.7 | 15.8 | 17.9 | 20.7 | 5.92 | 25 | 23 | 42
23 | CN[C@@H]1[C@H](O[C@H]2[C@H](O[C@H]3[C@H](O)[C@@H](O)[C@H](N=C(N)N)[C@@H](O)[C@@H]3N=C(N)N)O[C@@H](C)[C@]2(O)C=O)O[C@@H](CO)[C@H](O)[C@H]1O [STREPTOMYCIN] | 0.81 | 0.2 | 0.5 | 25 | 17.3 |  |  | 
24 | CCn1cc(C(=O)O)c(=O)c2cc(F)c(N3CCN(C(=O)c4ccccc4O)CC3)cc21 | 16.7 | 14.4 | 16.5 | 22.7 | 2.06 | 0 | 15 | 17
